# Screens (PubChem)
# MEKK2 mut-MEK5: MEK5 binding signal on mutant MEKK2 PB1, primary screen, biochemical, multiplex bead flow cytometry, Alexa488-MEK5. 290,000 tested, 0.35% active. percent response, % at 10 µM. Alexa488-MEK5 binding to MEKK2 mutant. AID 1530, 2009; in the data active means percent response above about 24%, passing the limit was not always enough
# IMP-1 inh-1: IMP-1 metallo-beta-lactamase inhibitors, primary screen, biochemical, epi-absorbance readout, Pseudomonas aeruginosa enzyme; metallo-beta-lactamase IMP-1 (Pseudomonas aeruginosa); purified IMP-1, nitrocefin hydrolysis, epi-absorbance fluorescence; inhibition, % at 5.6 µM; 290,000 tested, 0.45% active; AID 1556, 2009;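 active means inhibition above the mean plus 3 SD of all compounds in the same screening run, cut at about 4.5% in these data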;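 further: 0% = IMP-1 with DMSO and 100% = DMSO wells lacking enzyme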
#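 system = purified recombinant IMP-1 beta-lactamase | amount = 0.2 nM IMP-1, as dispensed | medium = HEPES buffer pH 7.1 with ZnSO4 and Brij 35 | times = 25 °C, 15 min preincubation, 25 min reaction | detection = plate fluorescence quenching by hydrolysis product, ex 480/em 530 nm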
# MEKK2 WT-MEK5: modulators of MEK5 binding to wildtype MEKK2, primary screen, biochemical, multiplex bead flow cytometry, Alexa488-MEK5 | Alexa488-MEK5 binding to MEKK2 WT; actives lie on both sides | binding response (% of control), % at 10 µM | 290,000 tested, 1.1% active; in the data active means binding response below about 67% or above about 130%
# VIM-2 inh: VIM-2 metallo-beta-lactamase inhibitors, primary screen, biochemical, epi-absorbance readout, Pseudomonas aeruginosa enzyme | purified VIM-2, nitrocefin hydrolysis, epi-absorbance fluorescence | inhibition, % at 5.6 µM | 290,000 tested, 0.89% active;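 active means inhibition above the mean of all tested compounds plus 3 SD, cutoff set per screening run, cut at about 7.5% in these data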;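 further: red hydrolysis product quenches plate fluorescence so inhibitors raise well fluorescence; 0% = enzyme with DMSO and 100% = DMSO without enzyme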
# MEKK3 PB1 HTS: modulators of MEKK3-MEK5 PB1 binding, primary screen, biochemical, wildtype MEKK3, multiplex bead flow cytometry, Alexa488-MEK5; binding response (% of control), % at 10 µM; AID 1529, 2009; bead-based flow cytometry, Alexa488-MEK5 binding to MEKK3; actives lie on both sides; 0 = blocked by unlabeled MEK5, 100 = vehicle; 290,000 tested, 1.4% active; Mitogen-activated protein kinase kinase kinase 3 (Homo sapiens), Q99759;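 active means binding response more than 3 SD above or below the average of its plate-row segment, actives on both sides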;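 further: Alexa488 bead fluorescence after subtracting the streptavidin-only scavenger bead signal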
# IMP-1 inh-2: IMP-1 metallo-beta-lactamase inhibitors, confirmation, selectivity assay for selective VIM-2 inhibitor project, biochemical, epi-absorbance readout, triplicate; shares compounds with VIM-2 inh; purified IMP-1, nitrocefin hydrolysis, epi-absorbance fluorescence; inhibition, % at 5.6 µM; 1,300 tested, under 10 active; AID 1856, 2009; call rule not given here;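 further: 0% = enzyme with vehicle and 100% = vehicle without enzyme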
# VIM-2 FRET ctr: VIM-2 inhibitors in FRET format, confirmation, artefact control for selective VIM-2 inhibitor project, biochemical, epi-absorbance artifact exclusion | shares compounds with VIM-2 inh | purified VIM-2, CCF2 FRET substrate hydrolysis | inhibition, % at 5.6 µM | 1,300 tested, 23% active | AID 1857, 2009;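 active means inhibition above the mean of all tested compounds plus 3 SD, cut at about 19% in these data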;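 further: 0% = VIM-2 plus DMSO and 100% = no enzyme wells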
# TEM-1 inh: TEM-1 serine beta-lactamase inhibitors, counter-screen for VIM-2 inhibitor project, biochemical, epi-absorbance, HTS; shares compounds with VIM-2 inh; Purified TEM-1, nitrocefin hydrolysis, epi-absorbance fluorescence; inhibition, % at 5.6 µM; 1,300 tested, 3% active; AID 1866, 2009;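 active means inhibition above that campaign's mean inhibition plus 3 SD, cut at about 0.46% in these data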;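 further: 0% = TEM-1 with DMSO and 100% = TEM-1 with 100 µM potassium clavulanate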
# Target sequence (P62593 whole entry, looked up): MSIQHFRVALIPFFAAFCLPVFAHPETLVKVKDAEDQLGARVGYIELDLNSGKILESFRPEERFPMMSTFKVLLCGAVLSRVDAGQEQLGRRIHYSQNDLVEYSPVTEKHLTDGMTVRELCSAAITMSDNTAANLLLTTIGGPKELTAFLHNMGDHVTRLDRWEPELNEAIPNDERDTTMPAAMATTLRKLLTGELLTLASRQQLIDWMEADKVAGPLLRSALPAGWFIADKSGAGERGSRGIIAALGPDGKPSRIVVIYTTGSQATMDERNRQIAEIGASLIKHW
# VIM-2 confirm 2: VIM-2 metallo-beta-lactamase inhibitors, confirmation, biochemical, epi-absorbance, hits shared with IMP-1 screen | inhibition, % at 5.6 µM | purified VIM-2, nitrocefin hydrolysis | shares compounds with VIM-2 inh | 1,300 tested, 96% active;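 active means inhibition of the VIM-2 beta-lactamase enzyme above about 11% from the earlier first-round screen, limit read from the data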;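 further: 0% = VIM-2 with DMSO and 100% = buffer wells without enzyme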
# * = called active by the depositor; · = no result given. Hits are enriched below; roughly 3.4% of the tested compounds scored in any of these assays.
SMILES,MEKK2 mut-MEK5,IMP-1 inh-1,MEKK2 WT-MEK5,VIM-2 inh,MEKK3 PB1 HTS,IMP-1 inh-2,VIM-2 FRET ctr,TEM-1 inh,VIM-2 confirm 2
CCc1ccc(CNc2ccc(O)cc2)cc1,0.0,0.8,96.0,-3.4,102.0,·,·,·,·
CCOC(=O)c1c(-c2ccccc2)csc1NC(=O)C(C)NCc1ccco1 (stereo not drawn),0.0,-3.4,108.0,-4.1,96.0,·,·,·,·
CC1CN(c2nn3c(=O)c4ccccc4nc3c3ccccc23)CC(C)O1 (stereo not drawn),0.0,-0.9,102.0,4.7,96.0,·,·,·,·
CC(C)=CC(=O)OCC(=O)Nc1ccc(Cl)cc1,-1.0,-2.2,101.0,-0.8,103.0,·,·,·,·
COC(=O)c1c(NC(=O)c2ccc(S(=O)(=O)N3CCOCC3)cc2)sc2c1CCN(C)C2,11.0,-1.4,110.0,77.6*,104.0,-2.1,-0.5,-6.6,85.0*
CCOC(=O)C1CCN(CC(O)COCc2ccc3c(c2)OCO3)CC1 (stereo not drawn),-3.0,-2.5,94.0,0.1,98.0,·,·,·,·
O=C(COC(=O)c1ccccc1Nc1ccccc1)NCc1ccccc1Cl,20.0,-2.4,120.0,-2.7,107.0,·,·,·,·
Cc1c(OCC(=O)NCC(O)c2ccccc2)ccc2c(-c3ccccc3)cc(=O)oc12 (stereo not drawn),5.0,-2.9,104.0,12.6*,105.0,-2.2,-0.4,-7.0,26.3*
COc1ccccc1NC(=O)CC1SC(=N)N(c2ccccc2)C1=O (stereo not drawn),3.0,-3.1,104.0,0.1,103.0,·,·,·,·
Cc1c(CC(=O)O)c(=O)oc2c(C)c3occ(-c4ccccc4)c3cc12,0.0,1.3,100.0,15.1*,102.0,0.7,1.8,-10.3,20.8*
Cc1c(C)c2c(OCC(=O)N[C@@H](Cc3ccccc3)C(=O)O)cc3c(c2oc1=O)CCC(C)(C)O3,0.0,0.0,101.0,40.4*,100.0,-3.0,68.1*,-6.3,45.8*
CC(C(=O)Nc1ccc(OCc2ccccc2)cc1)N1CCCC1 (stereo not drawn),6.0,-4.5,105.0,-2.8,103.0,·,·,·,·
CCN(CC)CCNc1ncnc2c1sc1nc(N3CCOCC3)c3c(c12)CCCC3,17.0,-2.6,130.0,15.5*,104.0,-3.9,-0.1,-7.2,33.3*
Cc1cc(-c2ccccc2)nc2cc(C(=O)NCCCn3ccnc3)nn12,12.0,-1.2,106.0,16.9*,107.0,-1.8,-9.2,-5.4,28.1*
COC(=O)c1nn(-c2ccccc2)c2nnc(Cc3ccc(C)cc3)c(=O)n12,-1.0,-4.1,107.0,-0.2,104.0,·,·,·,·
COC(=O)c1ccc(CSc2ccc3nnc(-c4ccccn4)n3n2)o1,8.0,-3.8,107.0,21.3*,102.0,-3.9,2.8,-5.5,38.1*
COC(=O)N=Nc1c(O)n(Cc2ccccc2)c2ccccc12,5.0,-4.3,99.0,-2.9,105.0,·,·,·,·
CCOC(=O)NC(NCCc1ccccc1)(C(F)(F)F)C(F)(F)F,-5.0,-1.3,89.0,-2.8,92.0,·,·,·,·
CCCCn1c(-c2cccnc2)n[nH]c1=S,26.0,-4.9,110.0,20.4*,102.0,-2.7,32.5*,-6.8,21.7*
COc1cc(C(=O)Nc2ccc(-c3nnc(-c4ccco4)o3)cc2)cc(OC)c1OC,5.0,-0.1,107.0,-1.5,104.0,·,·,·,·
O=C1Nc2cc(C(=O)NCCCN3CCOCC3)ccc2S/C1=C/c1cccc(Cl)c1,16.0,-2.4,147.0*,28.9*,102.0,-2.3,49.2*,-6.6,33.0*
COc1ccc(-c2cc(C(=O)NC3CCCCC3)no2)cc1OC,-1.0,-2.1,97.0,-2.1,103.0,·,·,·,·
Cn1c(=O)c2c(SCc3cccnc3)nc(C3CC3)nc2n(C)c1=O,12.0,-3.6,113.0,29.4*,112.0,-3.0,-8.2,-3.8,49.0*
O=C(O)c1ccc(N=Cc2c(O)ccc3ccccc23)cc1,1.0,-1.2,100.0,1.9,100.0,·,·,·,·
O=c1c2sccc2nc(SCc2cc(=O)n3cc(Br)ccc3n2)n1Cc1ccccn1,-2.0,-1.8,98.0,-2.4,99.0,·,·,·,·
SMILES,MEKK2 mut-MEK5,IMP-1 inh-1,MEKK2 WT-MEK5,VIM-2 inh,MEKK3 PB1 HTS,IMP-1 inh-2,VIM-2 FRET ctr,TEM-1 inh,VIM-2 confirm 2
CCN(CC)CCSc1nnc2c3ccccc3n(Cc3ccccc3)c2n1,1.0,-3.1,109.0,31.1*,104.0,-2.5,3.7,-9.8,48.6*
CNC(=S)Nc1cccc(-c2cnc3ccccc3n2)c1,7.0,-5.1,102.0,13.9*,103.0,-2.3,-21.9,-8.9,9.1*
O=C(CN1CCOCC1)n1c2c(c3ccccc31)CCCC2,-4.0,-1.2,100.0,12.9*,99.0,-3.7,6.1,-7.2,5.4
CN1CCN(C(=O)CSc2cc(=O)n(C)c3ccccc23)CC1,2.0,-2.9,103.0,31.1*,101.0,-2.2,0.8,-5.2,48.9*
CCOC(=O)c1c(-c2cccs2)csc1NC(=O)c1ccncc1,2.0,-3.5,103.0,-2.6,102.0,·,·,·,·
CCN(CC)CCCNC(=O)c1cc2c(=O)n(C)c3ccccc3c2n1C,1.0,-2.4,104.0,22.1*,100.0,-3.1,0.9,-5.3,30.5*
CCc1cc(=O)oc2c(C)c(OCC(=O)NCCCn3ccnc3)ccc12,3.0,-0.1,104.0,23.1*,100.0,-2.7,-1.4,-7.4,34.0*
COc1ccc(-c2cc(N)n(CCC#N)n2)c(OC)c1,2.0,-2.6,105.0,-1.1,104.0,·,·,·,·
CN1CCN(C(=O)CCCOc2cc(=O)n(C)c3ccccc23)CC1,2.0,-2.9,103.0,18.4*,103.0,-2.7,-1.8,-5.2,38.5*
CCOCCCNC(=O)CCNC(=O)c1cc(OC)c(OC)c(OC)c1,5.0,-4.5,107.0,-1.4,102.0,·,·,·,·
O=C(N/N=C/C(Br)=C/c1ccccc1)C1CC1,-5.0,-2.0,98.0,-3.8,101.0,·,·,·,·
